Assay results as given in ChEMBL document CHEMBL1138994, “Probing structure/affinity relationships for the Plasmodium falciparum hexose transporter with glucose derivatives” (Bioorg Med Chem Lett, 2006).
Active and inactive are the calls of the source. The calls are words filed in the database; no cut-off is given here.

Legend:
Hexose transporter 1 = molecular target: T1, Hexose transporter 1 (Plasmodium falciparum, UniProt O97467); test: Inhibition of D-glucose uptake mediated by PfHT expressed in Xenopus oocytes; type: functional, cell-based, Oocyte
T1 sequence (O97467 whole entry): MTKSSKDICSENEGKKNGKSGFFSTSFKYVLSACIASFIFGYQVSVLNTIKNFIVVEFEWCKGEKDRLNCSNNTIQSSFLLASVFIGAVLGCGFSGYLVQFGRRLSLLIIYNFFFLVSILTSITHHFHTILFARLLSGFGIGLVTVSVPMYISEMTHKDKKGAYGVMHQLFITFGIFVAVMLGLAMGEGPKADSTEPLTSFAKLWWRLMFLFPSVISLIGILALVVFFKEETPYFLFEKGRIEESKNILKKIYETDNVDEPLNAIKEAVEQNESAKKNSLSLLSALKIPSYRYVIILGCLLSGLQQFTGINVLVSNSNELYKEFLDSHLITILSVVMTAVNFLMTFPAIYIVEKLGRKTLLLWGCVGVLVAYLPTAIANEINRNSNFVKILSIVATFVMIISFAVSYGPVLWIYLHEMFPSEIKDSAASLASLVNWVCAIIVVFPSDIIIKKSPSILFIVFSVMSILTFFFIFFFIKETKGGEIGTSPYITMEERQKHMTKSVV
In short: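 Oocyte-expressed PfHT assay; values are means of three experiments with standard error of the mean, or two individual experiments where marked.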

[1] = molecular target: T2, Solute carrier family 2, facilitated glucose transporter member 1 (Homo sapiens) (UniProt P11166); test: Inhibitory activity against GLUT1
T2 sequence (whole entry): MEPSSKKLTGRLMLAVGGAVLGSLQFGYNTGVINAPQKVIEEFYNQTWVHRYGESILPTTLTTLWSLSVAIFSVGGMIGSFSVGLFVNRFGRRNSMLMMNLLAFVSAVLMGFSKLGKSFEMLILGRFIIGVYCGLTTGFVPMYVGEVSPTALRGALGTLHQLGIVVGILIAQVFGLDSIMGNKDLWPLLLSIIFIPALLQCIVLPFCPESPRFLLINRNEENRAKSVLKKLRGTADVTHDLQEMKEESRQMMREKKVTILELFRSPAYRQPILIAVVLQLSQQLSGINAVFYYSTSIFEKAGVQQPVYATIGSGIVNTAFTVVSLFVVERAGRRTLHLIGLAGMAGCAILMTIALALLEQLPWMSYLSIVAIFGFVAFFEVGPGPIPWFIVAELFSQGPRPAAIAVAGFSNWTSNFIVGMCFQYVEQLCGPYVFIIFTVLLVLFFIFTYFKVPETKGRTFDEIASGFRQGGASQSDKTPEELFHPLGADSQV

Row | Compound | Ki (Hexose transporter 1; oocyte) | inhibition [1] | Ki (Hexose transporter 1; read-out: Ki) [µM]
1 | OC[C@H]1OC(O)[C@H](O)[C@@H](OCCCCCc2ccccc2)[C@@H]1O (stereo partly specified) |  | inactive | 64
2 | CCCCCCCCCCCCO[C@H]1[C@H](O)[C@@H](CO)OC(O)[C@@H]1O (stereo partly specified) |  | inactive | 30
3 | OC[C@H]1OC(O)[C@H](O)[C@@H](OCCCC(F)(F)C(F)(F)C(F)(F)C(F)(F)C(F)(F)C(F)(F)F)[C@@H]1O (stereo partly specified) |  | inactive | > 500
4 | CCCCCCCCO[C@H]1[C@H](O)[C@@H](CO)OC(O)[C@@H]1O (stereo partly specified) |  | inactive | 30
5 | CCCCCCCCCCCO[C@H]1[C@H](O)[C@@H](CO)OC(O)[C@@H]1O (stereo partly specified) |  | inactive | 23
6 | CCCCCCCCCO[C@H]1[C@H](O)[C@@H](CO)OC(O)[C@@H]1O (stereo partly specified) |  | inactive | 32
7 | C=CCOCCCCCCCO[C@H]1[C@H](O)[C@@H](CO)OC(O)[C@@H]1O (stereo partly specified) |  | inactive | > 500
8 | CCCCCCCO[C@H]1[C@H](O)[C@@H](CO)OC(O)[C@@H]1O (stereo partly specified) |  | inactive | < 500
9 | C=CCCCCCCCCO[C@H]1[C@H](O)[C@@H](CO)OC(O)[C@@H]1O (stereo partly specified) |  | inactive | 49
10 | C=CCCCCCCCOCCO[C@H]1[C@H](O)[C@@H](CO)OC(O)[C@@H]1O (stereo partly specified) |  | inactive | 590
11 | C=CCCCCCCCCCO[C@H]1[C@H](O)[C@@H](CO)OC(O)[C@@H]1O (stereo partly specified) |  | inactive | 53
12 | C=CCOCCO[C@H]1[C@H](O)[C@@H](CO)OC(O)[C@@H]1O (stereo partly specified) |  | inactive | > 500
13 | CCCCCCCCCCCCCCO[C@H]1[C@H](O)[C@@H](CO)OC(O)[C@@H]1O (stereo partly specified) |  | inactive | > 500
14 | OC[C@H]1OC(O)[C@H](O)[C@@H](OCCCCCCCC(F)(F)C(F)(F)C(F)(F)C(F)(F)C(F)(F)C(F)(F)F)[C@@H]1O (stereo partly specified) |  | inactive | 130
15 | CCCCCCCCCCCCCCCCCCCCO[C@H]1[C@H](O)[C@@H](CO)OC(O)[C@@H]1O (stereo partly specified) |  | inactive | 
16 | C=CCCCCCCCCCCO[C@H]1[C@H](O)[C@@H](CO)OC(O)[C@@H]1O (stereo partly specified) |  | inactive | 36
17 | CCCCCCCCCCO[C@H]1[C@H](O)[C@@H](CO)OC(O)[C@@H]1O (stereo partly specified) |  | inactive | 19
18 | COC(=O)CCCCCCC#CCCCCCCCO[C@H]1[C@H](O)[C@@H](CO)OC(O)[C@@H]1O (stereo partly specified) |  | inactive | > 500

Continued, values first:

Row | Ki (Hexose transporter 1; oocyte) | inhibition [1] | Ki (Hexose transporter 1; read-out: Ki) [µM] | Compound
19 | Not Active | inactive |  | C=CCOCCOCCO[C@H]1[C@H](O)[C@@H](CO)OC(O)[C@@H]1O (stereo partly specified)
20 |  | inactive | 81 | CCCCc1ccc(CCCCCO[C@H]2[C@H](O)[C@@H](CO)OC(O)[C@@H]2O)cc1 (stereo partly specified)
21 |  | inactive | > 500 | CCCCCCCCCCCCCCCCCCO[C@H]1[C@H](O)[C@@H](CO)OC(O)[C@@H]1O (stereo partly specified)
22 |  | inactive | 148 | OC[C@H]1OC(O)[C@H](O)[C@@H](OCCCCCCCCc2ccccc2)[C@@H]1O (stereo partly specified)
23 |  | inactive | > 500 | CCCCCCCC/C=C/CCCCCCO[C@H]1[C@H](O)[C@@H](CO)OC(O)[C@@H]1O (stereo partly specified)
24 |  | inactive | 37 | C=CCCCCCCCCCCCCCO[C@H]1[C@H](O)[C@@H](CO)OC(O)[C@@H]1O (stereo partly specified)
25 | Not Active | inactive |  | O=C(NCCCO[C@H]1[C@H](O)[C@@H](CO)OC(O)[C@@H]1O)C(F)(F)C(F)(F)C(F)(F)C(F)(F)C(F)(F)C(F)(F)F (stereo partly specified)
26 |  | inactive | 41 | C=CCCCCCCCO[C@H]1[C@H](O)[C@@H](CO)OC(O)[C@@H]1O (stereo partly specified)
